The record followed here is ChEMBL document CHEMBL3994616, “Rational design, synthesis, and evaluation of novel 2,4-Chloro- and Hydroxy-Substituted diphenyl Benzofuro[3,2-b]Pyridines: Non-intercalative catalytic topoisomerase I and II dual inhibitor” (Eur J Med Chem, 2017).

In general, IC50 refers to the concentration that gives 50% inhibition. For orientation: inhibition means the drop in the measured response relative to a control, in per cent.

The structures appear in SMILES notation. Counter-ions that a name gives are not always drawn. The source made the active and inactive calls. No cut-off for these calls is given here.

One assay has as its system T47D. The assay is described as follows: Antiproliferative activity against human T47D cells after 72 hrs by CCK8 assay. The format is functional, cell-based. Summed up:
(§1)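 Cells seeded at 2-4 x 10⁴ per well, cultured overnight in medium with 10% FBS at 37 °C, 5% CO₂, then serum-starved 4 h. Graded compound concentrations added for 72 h, CCK-8 added for a further 4 h, absorbance read at 450 nm. IC50 from a four-parameter logistic fit. Results come from three experiments, each in triplicate.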
In general terms: Formazan colour is commonly taken as a measure of viable cells.

The subject of assay [1] is HCT-15. Description: Antiproliferative activity against human HCT15 cells after 72 hrs by CCK8 assay. It is filed as functional, cell-based. Conditions: HCT-15, 72 h. In short, it runs like this: as §1
The next assay concerns HeLa. The assay is described as follows: Antiproliferative activity against human HeLa cells after 72 hrs by CCK8 assay. It is filed as functional, cell-based.
Assay [2] has as its target DNA topoisomerase 2-alpha (Homo sapiens) (UniProt P11388). Description: Inhibition of human recombinant topoisomerase-2alpha-mediated relaxation of supercoiled pBR322 DNA at 100 uM after 30 mins by ethidium bromide staining based agarose gel electrophoresis method relative to control.
For assay [3] the target is unchanged. Conditions: 250 uM.
Assay [4] has as its target T1, Topoisomerase I/II (Homo sapiens) (UniProt P11387+P11388). Description: Inhibition of topoisomerase-1/topoisomerase-2 in human HCT15 cell nuclear extract at 25 uM preincubated for 24 hrs followed by supercoiled pBR322 DNA addition measured after 20 mins by ethidium bromide staining based agarose gel electrophoresis method relative to control. It is filed as protein assay. Summed up:
(§2)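 HCT15 cells treated 24 h at 25, 50 or 100 µM, then nuclear fractions prepared. Nuclear extract incubated with 100 ng pBR322 at 37 °C to read relaxation by endogenous topo I/II. Products run on 1.0% agarose at 50 V for 50 min in TAE, EtBr-stained, UV-visualized. Inhibition percent averaged over three experiments.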

In assay [5] the target is T1, Topoisomerase I/II (Homo sapiens). Description: Inhibition of topoisomerase-1/topoisomerase-2 in human HCT15 cell nuclear extract at 50 uM preincubated for 24 hrs followed by supercoiled pBR322 DNA addition measured after 20 mins by ethidium bromide staining based agarose gel electrophoresis method relative to control. It is filed as protein assay. In short, it runs like this:
as §2

The species entered for a further assay is Bos taurus. Description: Induction of calf thymus DNA intercalation assessed as inhibition of ethidium bromide binding to DNA after 30 mins by fluorescence assay. In short, it runs like this:
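Calf thymus DNA ([…]) premixed with EtBr ([…]) in 10 mM Tris buffer pH 7.2, 30 min at room temperature with shaking. Compound then added at increasing concentrations […], final DMSO 1% (vehicle for untreated control), further 30 min at room temperature. EtBr fluorescence read at 471 nm excitation, emission spectrum collected 500–700 nm.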

In assay [6] the test system is HCT-15. The assay is described as follows: Induction of DNA damage in human HCT15 cells assessed as comet tail formation at 30 uM after 24 hrs using SYBRGreen stain by electrophoresis based fluorescence microscopic method (reference value: 3 +/- 1.1%). The format is functional.
In assay [7] the test system is HCT-15. The assay is described as follows: Induction of DNA damage in human HCT15 cells assessed as increase in gammaH2AX level at 30 uM after 24 hrs by Western blot method. It is filed as functional, cell-based. In short, it runs like this:
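HCT15 cells exposed to 30 µM for 24 h, then lysed. 60 µg protein per sample run on 12% SDS-PAGE, and γ-H2AX detected by western blot.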
Background: Immunoblotting shows a protein as a band on a membrane.

Sequence of DNA topoisomerase 2-alpha (Homo sapiens) (P11388 whole entry): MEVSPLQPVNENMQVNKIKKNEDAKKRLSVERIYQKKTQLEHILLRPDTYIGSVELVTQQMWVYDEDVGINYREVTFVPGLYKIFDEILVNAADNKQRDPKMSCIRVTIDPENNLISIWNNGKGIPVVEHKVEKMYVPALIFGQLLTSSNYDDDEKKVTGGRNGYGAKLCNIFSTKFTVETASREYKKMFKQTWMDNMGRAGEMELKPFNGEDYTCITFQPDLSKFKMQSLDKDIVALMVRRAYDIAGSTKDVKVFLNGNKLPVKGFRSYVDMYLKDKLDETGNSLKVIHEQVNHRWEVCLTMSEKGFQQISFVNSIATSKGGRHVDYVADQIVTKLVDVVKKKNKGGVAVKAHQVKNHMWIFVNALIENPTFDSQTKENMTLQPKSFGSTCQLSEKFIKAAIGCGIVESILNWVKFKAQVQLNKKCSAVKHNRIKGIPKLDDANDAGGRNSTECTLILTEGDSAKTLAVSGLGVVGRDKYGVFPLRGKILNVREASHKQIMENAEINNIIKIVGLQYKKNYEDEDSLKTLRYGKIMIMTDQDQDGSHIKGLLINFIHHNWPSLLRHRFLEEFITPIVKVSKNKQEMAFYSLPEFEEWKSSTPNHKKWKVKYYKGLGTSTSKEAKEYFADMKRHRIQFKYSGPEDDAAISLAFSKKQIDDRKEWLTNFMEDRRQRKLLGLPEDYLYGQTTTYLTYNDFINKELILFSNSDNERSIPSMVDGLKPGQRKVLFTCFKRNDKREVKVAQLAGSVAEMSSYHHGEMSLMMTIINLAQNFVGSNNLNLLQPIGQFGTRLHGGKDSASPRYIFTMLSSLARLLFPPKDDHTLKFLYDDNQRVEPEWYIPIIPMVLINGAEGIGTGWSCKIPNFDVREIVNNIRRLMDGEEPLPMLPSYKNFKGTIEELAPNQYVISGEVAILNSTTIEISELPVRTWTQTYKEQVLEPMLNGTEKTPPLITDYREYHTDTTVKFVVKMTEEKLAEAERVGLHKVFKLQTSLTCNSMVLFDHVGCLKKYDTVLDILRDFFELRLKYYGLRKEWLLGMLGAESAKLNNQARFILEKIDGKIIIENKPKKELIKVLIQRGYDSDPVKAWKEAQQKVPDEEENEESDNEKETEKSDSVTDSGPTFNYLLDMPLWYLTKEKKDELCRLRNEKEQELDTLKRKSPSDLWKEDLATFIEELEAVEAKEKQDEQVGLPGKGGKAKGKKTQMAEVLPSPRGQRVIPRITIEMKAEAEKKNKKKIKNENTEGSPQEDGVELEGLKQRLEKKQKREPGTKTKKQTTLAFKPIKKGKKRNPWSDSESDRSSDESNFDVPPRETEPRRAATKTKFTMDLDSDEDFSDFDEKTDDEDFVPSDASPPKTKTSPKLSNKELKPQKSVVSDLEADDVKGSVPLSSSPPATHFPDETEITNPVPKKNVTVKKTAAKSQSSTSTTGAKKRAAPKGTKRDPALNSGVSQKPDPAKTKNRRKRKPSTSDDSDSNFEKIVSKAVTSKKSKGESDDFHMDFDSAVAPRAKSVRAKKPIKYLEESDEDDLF
T1 sequence (P11387 whole entry, looked up): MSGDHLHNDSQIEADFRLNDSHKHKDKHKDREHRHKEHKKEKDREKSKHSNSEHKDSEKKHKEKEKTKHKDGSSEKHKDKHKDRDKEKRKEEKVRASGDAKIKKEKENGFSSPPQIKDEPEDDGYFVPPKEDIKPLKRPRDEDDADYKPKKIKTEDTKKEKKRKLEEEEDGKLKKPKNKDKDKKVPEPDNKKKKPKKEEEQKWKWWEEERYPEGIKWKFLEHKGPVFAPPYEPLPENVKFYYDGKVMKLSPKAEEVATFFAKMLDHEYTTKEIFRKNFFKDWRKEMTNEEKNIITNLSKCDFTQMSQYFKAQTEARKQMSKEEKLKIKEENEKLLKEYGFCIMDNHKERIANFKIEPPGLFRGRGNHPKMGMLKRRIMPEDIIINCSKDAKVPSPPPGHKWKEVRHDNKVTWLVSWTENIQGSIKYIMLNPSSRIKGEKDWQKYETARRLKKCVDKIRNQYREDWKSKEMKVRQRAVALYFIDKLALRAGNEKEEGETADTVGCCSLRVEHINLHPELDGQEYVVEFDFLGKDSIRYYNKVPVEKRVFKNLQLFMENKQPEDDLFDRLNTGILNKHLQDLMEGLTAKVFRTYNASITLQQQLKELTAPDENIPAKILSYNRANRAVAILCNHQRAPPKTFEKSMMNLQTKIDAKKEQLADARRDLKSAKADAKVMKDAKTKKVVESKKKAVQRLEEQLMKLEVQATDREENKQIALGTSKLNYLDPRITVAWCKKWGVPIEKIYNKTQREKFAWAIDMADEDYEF
T1 sequence (P11388 whole entry, looked up): as the sequence (P11388 whole entry) above

Regarding `COc1cccc2c1C(=O)c1c(O)c3c(c(O)c1C2=O)C[C@@](O)(C(=O)CO)C[C@@H]3O[C@H]1C[C@H](N)[C@H](O)[C@H](C)O1` [DOXORUBICIN HYDROCHLORIDE], the IC50 in the assay with T47D came out at 0.3 µM; in the assay with HCT-15 [1], 1 µM.

For the molecule `Oc1ccccc1-c1cc(-c2cccc(Cl)c2)c2oc3ccccc3c2n1`, the IC50 with HeLa, in the assay on T47D and with HCT-15 [1] was more than 50 µM each time. In addition, the inhibition in assay [2] came out at 4.7%.

Regarding `Cc1c2ccncc2c(C)c2c1[nH]c1ccccc12`, the inhibition entry in assay [3] was “Active”.

`Oc1ccc(-c2cc(-c3cccc(Cl)c3)c3oc4ccccc4c3n2)cc1`: the IC50 was more than 50 µM in the assay with HeLa, more than 50 µM in the assay on T47D and 5.9 µM in the assay on HCT-15 [1]. The inhibition in assay [2] was found to be 4.9%.

Regarding `Oc1ccc(-c2cc(-c3ccccc3Cl)nc3c2oc2ccccc23)cc1`, the IC50 in the assay on HeLa was 3.9 µM; in the assay on T47D, 6.1 µM; in the assay on HCT-15 [1] it was 0.4 µM. Moreover, the inhibition in [2] is 92.8%.

Take `Oc1ccc(-c2cc(-c3ccc(Cl)cc3)c3oc4ccccc4c3n2)cc1`: the IC50 was found to be 11.8 µM in the assay on HeLa, 11.6 µM in the assay on T47D and 21.3 µM in the assay with HCT-15 [1]. Further, the inhibition in assay [2] was 65.6%.

As to `Oc1ccccc1-c1cc(-c2ccccc2Cl)c2oc3ccccc3c2n1`, the IC50 in the assay on HeLa is 10.9 µM; in the assay with T47D, 3 µM; with HCT-15 [1], 0.3 µM. The inhibition in [2] was determined as 58.2%.

For the molecule `Oc1cccc(-c2cc(-c3ccccc3Cl)nc3c2oc2ccccc23)c1`, the half-maximal inhibitory concentration (IC50) with HeLa was determined as 4.4 µM; in the assay on T47D, 1.5 µM; in the assay on HCT-15 [1], 1.6 µM. Further, the inhibition in assay [2] came to 82.9%.

`CC[C@@]1(O)C(=O)OCc2c1cc1n(c2=O)Cc2cc3ccccc3nc2-1` [CAMPTOTHECIN]: the inhibition was determined as 74.6% in [4] and 80.5% in [5]. Also, the results for the IC50 with HeLa, in the assay with T47D and in the assay with HCT-15 [1] were 0.09 µM, 2.1 µM and 0.6 µM, respectively.

Turning to `Oc1cccc(-c2cc(-c3ccccc3Cl)c3oc4ccccc4c3n2)c1`, the values for the IC50 in the assay with HeLa, in the assay with T47D and in the assay with HCT-15 [1] were 4.3 µM, 0.1 µM and 1.4 µM, respectively. In addition, the inhibition in [2] was determined as 60.2%.

For the molecule `Oc1ccccc1-c1cc(-c2ccccc2Cl)nc2c1oc1ccccc12`, the IC50 in the assay with HeLa was determined as 2.8 µM; in the assay with T47D, 3.9 µM; in the assay on HCT-15 [1] it was 0.4 µM. In assay [2], the inhibition turned out to be 85.6%.

As to `COc1cc(NS(C)(=O)=O)ccc1Nc1c2ccccc2nc2ccccc12`, the inhibition entry in the assay filed under Bos taurus was “Dose-dependent effect”.

Take `Oc1ccc(-c2cc(-c3cccc(Cl)c3)nc3c2oc2ccccc23)cc1`: the results for the IC50 in the assay with HeLa, with T47D and with HCT-15 [1] were 0.9 µM, 1.9 µM and 0.2 µM, respectively. Moreover, the inhibition in [2] amounted to 95.4%.

In the case of `Oc1cccc(-c2cc(-c3ccc(Cl)cc3)c3oc4ccccc4c3n2)c1`, the IC50 was 11.1 µM in the assay on HeLa, 2 µM with T47D and more than 50 µM with HCT-15 [1]. Besides, the inhibition entry in assay [2] is “inactive”.

As for `C[C@@H](CN1CC(=O)NC(=O)C1)N1CC(=O)NC(=O)C1` [DEXRAZOXANE], the Activity with HCT-15 [6] was found to be 5.5%. Further, the result with HCT-15 [7] was inactive.

As for `Oc1ccc(-c2cc(-c3ccccc3Cl)c3oc4ccccc4c3n2)cc1`, the IC50 with HeLa was 15.9 µM; in the assay with T47D, 0.8 µM; in the assay with HCT-15 [1], 46.2 µM. Further, the inhibition in assay [2] worked out at 52.7%.

Turning to `Oc1cccc(-c2cc(-c3cccc(Cl)c3)c3oc4ccccc4c3n2)c1`, the IC50 in the assay with HeLa is 6.4 µM; with T47D it was 1.2 µM; in the assay on HCT-15 [1] it was 5.9 µM. Also, the inhibition in assay [2] was 35%.

As for `Oc1ccccc1-c1cc(-c2ccc(Cl)cc2)c2oc3ccccc3c2n1`, the IC50 in the assay on HeLa, with T47D and with HCT-15 [1] was more than 50 µM in each case. In addition, the inhibition in assay [2] is 55.8%.

`Oc1ccccc1-c1cc(-c2ccc(Cl)cc2)nc2c1oc1ccccc12`: the IC50 with HeLa is 9.5 µM; in the assay on T47D, more than 50 µM; in the assay with HCT-15 [1], more than 50 µM. Besides, the inhibition in assay [2] came to 86.7%.

Consider `Oc1cccc(-c2cc(-c3ccc(Cl)cc3)nc3c2oc2ccccc23)c1`, for which the IC50 worked out at 5.7 µM in the assay with HeLa, 2.1 µM with T47D and 0.2 µM with HCT-15 [1]. Further, the inhibition in [2] came to 87.9%.

With `Oc1cccc(-c2cc(-c3cccc(Cl)c3)nc3c2oc2ccccc23)c1`, the IC50 in the assay on HeLa amounted to 4.3 µM; with T47D, 1.4 µM; with HCT-15 [1] it was 0.4 µM. Also, the inhibition in assay [2] was found to be 85.4%.
